From ChEMBL document CHEMBL1212864, “Synthesis of novel 3,5-diaryl pyrazole derivatives using combinatorial chemistry as inhibitors of tyrosinase as well as potent anticancer, anti-inflammatory agents” (Bioorg Med Chem, 2010)

Legend:
THP-1 [1] = experiment: Antiinflammatory activity against human THP1 cells assessed as inhibition of LPS-induced IL6 release at 10 uM after 24 hrs; type: functional; settings: THP-1, 24 h
Method in brief: (§1)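 Human THP-1 cells were grown in RPMI 1640 with 10% FBS, penicillin and streptomycin, then differentiated with PMA. Test agents in 0.5% DMSO were preincubated with cells for 30 min at 37 °C before E. coli 0127:B8 LPS was added. Cytokine release was measured by the manufacturer's (BD Biosciences) method and expressed as percent inhibition versus control; IC50 values came from nonlinear regression.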

HCT-116 [2] = experiment: Anticancer activity against human HCT116 cells at 10 uM after 24 hrs; type: functional
Tyrosinase [3] = biological target: T1, Tyrosinase (Agaricus bisporus, UniProt O42713); experiment: Inhibition of mashroom tyrosinase
T1 sequence (O42713 whole entry): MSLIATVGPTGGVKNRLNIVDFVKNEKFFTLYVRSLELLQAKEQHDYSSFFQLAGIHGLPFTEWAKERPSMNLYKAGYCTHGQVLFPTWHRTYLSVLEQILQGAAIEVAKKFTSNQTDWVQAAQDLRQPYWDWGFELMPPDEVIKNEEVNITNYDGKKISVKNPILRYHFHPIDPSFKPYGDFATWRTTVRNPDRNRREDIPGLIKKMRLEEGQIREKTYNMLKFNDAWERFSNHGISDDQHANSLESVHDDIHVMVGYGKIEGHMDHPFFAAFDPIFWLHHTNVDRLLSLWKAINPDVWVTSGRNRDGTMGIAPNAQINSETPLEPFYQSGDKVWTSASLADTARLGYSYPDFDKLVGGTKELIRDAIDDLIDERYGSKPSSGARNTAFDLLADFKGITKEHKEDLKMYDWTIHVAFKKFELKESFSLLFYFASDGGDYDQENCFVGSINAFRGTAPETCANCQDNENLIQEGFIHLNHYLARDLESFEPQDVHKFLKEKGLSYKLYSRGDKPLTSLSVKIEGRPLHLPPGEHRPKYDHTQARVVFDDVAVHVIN
Method in brief: (§2)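 Mushroom tyrosinase diphenolase activity (L-DOPA substrate) or monophenolase activity (L-tyrosine substrate) in 0.25 M phosphate buffer, pH 6.8, at 30 °C. Samples were first dissolved in DMSO. Dopachrome formation was followed spectrophotometrically at 475 nm.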

PC-3 [4] = experiment: Anticancer activity against human PC3 cells at 10 uM after 24 hrs; type: functional
MCF7 [5] = experiment: Anticancer activity against human MCF7 cells at 10 uM after 24 hrs; type: functional
NCI-H460 [6] = experiment: Anticancer activity against human H460 cells at 10 uM after 24 hrs; type: functional
HL-60 [7] = experiment: Anticancer activity against human HL60 cells at 10 uM after 24 hrs; type: functional
THP-1 [8] = experiment: Antiinflammatory activity against human THP1 cells assessed as inhibition of LPS-induced TNFalpha release at 10 uM after 24 hrs; type: functional; settings: THP-1, 24 h; method in brief: as §1
Tyrosinase [9] = biological target: T1, Tyrosinase; experiment: Inhibition of mashroom tyrosinase assessed as oxidation of L-DOPA; method in brief: as §2
MCF7 [10] = experiment: Anticancer activity against human MCF7 cells at 0.5 uM after 24 hrs; type: functional
HL-60 [11] = experiment: Anticancer activity against human HL60 cells at 0.5 uM after 24 hrs; type: functional
HCT-116 [12] = experiment: Anticancer activity against human HCT116 cells at 0.5 uM after 24 hrs; type: functional
NCI-H460 [13] = experiment: Anticancer activity against human H460 cells at 0.5 uM after 24 hrs; type: functional
PC-3 [14] = experiment: Anticancer activity against human PC3 cells at 0.5 uM after 24 hrs; type: functional
[15] = Cytotoxicity against […] at 1 uM; type: cell-based
Method in brief: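 Cytotoxicity was measured with the CCK-8 kit in PMA-differentiated THP-1 cells at the same time as the LPS-induced cytokine release assay. Test agents were given in 0.5% DMSO with a 30 min preincubation at 37 °C before LPS.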

THP-1 [16] = experiment: Antiinflammatory activity against human THP1 cells assessed as inhibition of LPS-induced TNFalpha release at 1 uM after 24 hrs; type: functional; set-up: scale not given: the % may be the effect or the level left; method in brief: as §1
THP-1 [17] = experiment: Antiinflammatory activity against human THP1 cells assessed as inhibition of LPS-induced IL6 release at 1 uM after 24 hrs; type: functional; set-up: scale not given: the % may be the effect or the level left; method in brief: as §1

Row | Compound | inhibition at 10 µM (THP-1 [1]) [%] | Activity (HCT-116 [2]) [%] | IC50 (Tyrosinase [3]) [µM] | Ki (Tyrosinase [3]) [µM] | Activity (PC-3 [4]) [%] | Activity (MCF7 [5]) [%] | Activity (NCI-H460 [6]) [%] | Activity (HL-60 [7]) [%] | inhibition at 10 µM (THP-1 [8]) [%] | IC50 (Tyrosinase [9]) [µM] | Ki (Tyrosinase [9]) [µM] | Activity (MCF7 [10]) [%] | Activity (HL-60 [11]) [%] | Activity (HCT-116 [12]) [%] | Activity (NCI-H460 [13]) [%] | Activity (PC-3 [14]) [%] | Activity [15] [%] | Activity (THP-1 [16]) [%] | Activity (THP-1 [17]) [%]
1 | COc1cc(OC)c(C2CCN(C)C2CO)c(O)c1-c1cc(-c2ccccc2Cl)[nH]n1 (centres undefined) | 47 | 73 | 22.8 | 10.6 | 69 | 63 | 69 | 67 | 24 | 29.4 | 11.8 | – | – | – | – | – | – | – | –
2 | COc1cc(OC)c(C2CCN(C)C2CO)c(O)c1-c1cc(-c2ccccc2Br)[nH]n1 (centres undefined) | 39 | 61 | – | – | 51 | 55 | 53 | 62 | 19 | – | – | – | – | – | – | – | – | – | –
3 | COc1cc(OC)c(C2CCN(C)C2CO)c(O)c1-c1cc(-c2ccc(Cl)cc2Cl)[nH]n1 (centres undefined) | 41 | 59 | – | – | 63 | 58 | 61 | 59 | 18 | – | – | – | – | – | – | – | – | – | –
4 | COc1cc(OC)c(C2CCN(C)C2CO)c(O)c1-c1cc(-c2ccc([N+](=O)[O-])cc2Cl)[nH]n1 (centres undefined) | 42 | 67 | 17.8 | 9.85 | 65 | 61 | 65 | 63 | 21 | 21.5 | 14.6 | – | – | – | – | – | – | – | –
5 | COc1cc(OC)c(C2CCN(C)C2CO)c(O)c1-c1cc(-c2ccccc2F)[nH]n1 (centres undefined) | 11 | 19 | – | – | 21 | 15 | 23 | 19 | 0 | – | – | – | – | – | – | – | – | – | –
6 | COc1cc(OC)c(C2CCN(C)C2CO)c(O)c1-c1cc(-c2ccccc2C)[nH]n1 (centres undefined) | 13 | 16 | – | – | 17 | 11 | 18 | 14 | 0 | – | – | – | – | – | – | – | – | – | –
7 | COc1ccccc1-c1cc(-c2c(OC)cc(OC)c(C3CCN(C)C3CO)c2O)n[nH]1 (centres undefined) | 10 | 21 | – | – | 29 | 13 | 15 | 17 | 0 | – | – | – | – | – | – | – | – | – | –
8 | COc1ccc(-c2cc(-c3c(OC)cc(OC)c(C4CCN(C)C4CO)c3O)n[nH]2)c(OC)c1 (centres undefined) | 11 | 17 | 1.75 | 0.84 | 16 | 21 | 19 | 24 | 0 | 2.84 | 0.96 | – | – | – | – | – | – | – | –
9 | COc1cc(OC)c(C2CCN(C)C2CO)c(O)c1-c1cc(-c2cccc(Cl)c2)[nH]n1 (centres undefined) | 35 | 63 | – | – | 67 | 59 | 55 | 61 | 11 | – | – | – | – | – | – | – | – | – | –
10 | COc1cc(OC)c(C2CCN(C)C2CO)c(O)c1-c1cc(-c2cccc(Br)c2)[nH]n1 (centres undefined) | 43 | 59 | – | – | 58 | 65 | 61 | 52 | 13 | – | – | – | – | – | – | – | – | – | –
11 | COc1cc(OC)c(C2CCN(C)C2CO)c(O)c1-c1cc(-c2ccc(C)cc2)[nH]n1 (centres undefined) | 10 | 19 | – | – | 11 | 17 | 13 | 21 | 0 | – | – | – | – | – | – | – | – | – | –
12 | COc1cc(OC)c(C2CCN(C)C2CO)c(O)c1-c1cc(-c2ccc(F)cc2)[nH]n1 (centres undefined) | 28 | 21 | 15.5 | 11.2 | 15 | 19 | 16 | 26 | 11 | 19.6 | 12.6 | – | – | – | – | – | – | – | –
13 | COc1ccc(-c2cc(-c3c(OC)cc(OC)c(C4CCN(C)C4CO)c3O)n[nH]2)cc1 (centres undefined) | 12 | 16 | – | – | 22 | 15 | 13 | 19 | 0 | – | – | – | – | – | – | – | – | – | –
14 | COc1cc(OC)c(C2CCN(C)C2CO)c(O)c1-c1cc(-c2ccc(Cl)cc2)[nH]n1 (centres undefined) | 35 | 55 | – | – | 65 | 61 | 58 | 63 | 16 | – | – | – | – | – | – | – | – | – | –
15 | COc1cc(OC)c(C2CCN(C)C2CO)c(O)c1-c1cc(-c2ccc(Br)cc2)[nH]n1 (centres undefined) | 31 | 49 | – | – | 59 | 63 | 61 | 57 | 17 | – | – | – | – | – | – | – | – | – | –
16 | CN1CC[C@H](c2c(O)cc(O)c3c(=O)cc(-c4ccccc4Cl)oc23)[C@H](O)C1 [ALVOCIDIB] | – | – | – | – | – | – | – | – | – | – | – | 74 | 72 | 87 | 78 | 77 | – | – | –
17 | C[C@@H]1C[C@H]2[C@@H]3CCC4=CC(=O)C=C[C@]4(C)[C@@]3(F)[C@@H](O)C[C@]2(C)[C@@]1(O)C(=O)CO [DEXAMETHASONE] | – | – | – | – | – | – | – | – | – | – | – | – | – | – | – | – | 0 | 71 | 85
